The results in this text go back to ChEMBL document CHEMBL5649168, “Discovery of a selective catalytic p300/CBP inhibitor that targets lineage-specific tumours” (Nature, 2017).

The target of series [1] is T1, Histone acetyltransferase p300 (Homo sapiens, UniProt Q09472). The experiment in a line: Inhibition of p300 HAT domain (unknown origin) using Biotin-C6-GRGKGGKGLGKGGAK as substrate pretreated with enzyme for 30 mins followed by incubation with substrate for 1 hr by radiometric scintillation proximity assay.
T1 sequence (Q09472 whole entry, the tested form may be a part): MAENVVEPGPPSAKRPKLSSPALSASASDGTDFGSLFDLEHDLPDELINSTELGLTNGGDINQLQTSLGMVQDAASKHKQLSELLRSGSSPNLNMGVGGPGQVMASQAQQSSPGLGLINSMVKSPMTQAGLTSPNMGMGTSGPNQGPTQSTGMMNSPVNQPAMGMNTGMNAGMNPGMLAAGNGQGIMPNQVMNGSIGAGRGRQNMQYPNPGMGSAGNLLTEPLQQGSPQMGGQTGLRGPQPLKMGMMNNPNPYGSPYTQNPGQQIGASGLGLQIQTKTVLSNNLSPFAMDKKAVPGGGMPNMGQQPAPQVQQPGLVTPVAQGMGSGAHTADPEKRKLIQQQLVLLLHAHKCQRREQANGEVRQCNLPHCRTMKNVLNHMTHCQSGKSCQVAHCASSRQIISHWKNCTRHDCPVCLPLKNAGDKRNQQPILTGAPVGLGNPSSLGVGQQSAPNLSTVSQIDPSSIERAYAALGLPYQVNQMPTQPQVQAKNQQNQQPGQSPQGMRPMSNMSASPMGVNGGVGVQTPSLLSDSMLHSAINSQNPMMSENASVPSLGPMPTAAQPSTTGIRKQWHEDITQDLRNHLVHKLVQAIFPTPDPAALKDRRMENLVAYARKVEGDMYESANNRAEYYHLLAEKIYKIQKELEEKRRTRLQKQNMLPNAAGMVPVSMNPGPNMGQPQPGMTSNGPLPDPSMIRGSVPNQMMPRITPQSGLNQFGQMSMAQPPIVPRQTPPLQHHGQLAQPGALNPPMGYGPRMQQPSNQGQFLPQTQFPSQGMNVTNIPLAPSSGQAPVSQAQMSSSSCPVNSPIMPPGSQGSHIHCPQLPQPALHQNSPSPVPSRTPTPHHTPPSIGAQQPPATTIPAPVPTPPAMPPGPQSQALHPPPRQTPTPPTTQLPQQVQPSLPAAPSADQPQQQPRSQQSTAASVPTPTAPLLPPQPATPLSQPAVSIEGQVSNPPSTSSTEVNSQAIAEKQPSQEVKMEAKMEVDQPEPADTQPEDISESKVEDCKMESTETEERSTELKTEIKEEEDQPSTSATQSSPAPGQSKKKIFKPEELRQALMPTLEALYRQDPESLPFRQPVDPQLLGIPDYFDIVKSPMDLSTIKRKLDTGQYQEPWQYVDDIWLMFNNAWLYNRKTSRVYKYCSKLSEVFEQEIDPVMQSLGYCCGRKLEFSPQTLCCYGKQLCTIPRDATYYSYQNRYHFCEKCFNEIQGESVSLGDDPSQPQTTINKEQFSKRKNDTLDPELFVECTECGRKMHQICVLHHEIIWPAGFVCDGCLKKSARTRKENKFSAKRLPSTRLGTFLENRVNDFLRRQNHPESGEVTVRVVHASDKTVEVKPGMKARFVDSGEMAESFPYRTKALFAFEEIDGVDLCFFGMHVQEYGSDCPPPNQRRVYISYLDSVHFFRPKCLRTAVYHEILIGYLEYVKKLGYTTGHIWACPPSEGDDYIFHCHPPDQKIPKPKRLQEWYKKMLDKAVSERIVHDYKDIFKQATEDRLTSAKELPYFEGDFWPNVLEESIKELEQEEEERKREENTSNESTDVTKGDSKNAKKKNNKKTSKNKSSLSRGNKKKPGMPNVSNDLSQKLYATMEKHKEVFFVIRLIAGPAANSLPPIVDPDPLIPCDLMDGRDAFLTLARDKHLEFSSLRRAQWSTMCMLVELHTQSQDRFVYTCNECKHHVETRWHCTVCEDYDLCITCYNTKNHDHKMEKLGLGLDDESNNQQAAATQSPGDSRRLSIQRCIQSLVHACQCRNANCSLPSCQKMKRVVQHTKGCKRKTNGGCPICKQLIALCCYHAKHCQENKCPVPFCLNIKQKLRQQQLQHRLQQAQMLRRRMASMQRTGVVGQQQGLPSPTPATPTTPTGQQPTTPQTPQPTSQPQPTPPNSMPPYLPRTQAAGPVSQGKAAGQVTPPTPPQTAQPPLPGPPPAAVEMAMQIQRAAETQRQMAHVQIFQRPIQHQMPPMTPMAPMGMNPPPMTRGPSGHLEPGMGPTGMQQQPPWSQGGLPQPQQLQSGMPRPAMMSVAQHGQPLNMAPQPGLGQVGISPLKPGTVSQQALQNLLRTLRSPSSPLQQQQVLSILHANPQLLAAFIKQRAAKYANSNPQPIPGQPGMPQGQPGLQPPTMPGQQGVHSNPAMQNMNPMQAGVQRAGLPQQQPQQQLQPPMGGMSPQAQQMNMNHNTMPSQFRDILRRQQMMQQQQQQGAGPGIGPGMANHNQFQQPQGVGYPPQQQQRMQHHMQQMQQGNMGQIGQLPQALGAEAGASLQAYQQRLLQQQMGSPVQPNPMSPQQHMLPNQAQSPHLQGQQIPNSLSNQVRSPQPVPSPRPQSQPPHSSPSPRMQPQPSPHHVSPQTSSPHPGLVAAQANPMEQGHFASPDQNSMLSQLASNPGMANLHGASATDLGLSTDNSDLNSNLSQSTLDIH
Series [2] addresses T2, CREB-binding protein/Histone acetyltransferase p300 (Homo sapiens, UniProt Q09472+Q92793). The settings on record: 22Rv1, dose 0.3-3 mM.
For series [3], the target named is T2, CREB-binding protein/Histone acetyltransferase p300. The experiment in a line: Inhibition of p300/CBP in human 22Rv1 cells assessed as reduction in H3K18Ac level incubated for 3 hrs by Hoechst 33342 staining based high content microscopy analysis. It is filed as cell-based. Put shortly:
(§1)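 Cells received an 8-point half-log dilution series from 10 µM. They were then fixed in 10% formaldehyde (10 min, RT), permeabilised with 0.1% Triton X-100 and blocked with 1% BSA for 1 h. Primary antibodies were applied overnight at 4 °C, followed by Alexa488 anti-rabbit, Alexa555 anti-mouse and Hoechst 33342 for 1 h. Fifteen fields per well were imaged and average mean intensity taken. EC50 came from a sigmoidal fit.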

In a further series the target is MAO-A (Homo sapiens, UniProt P21397). The experiment in a line: Inhibition of MAO-A (unknown origin) at 10 uM by radioligand binding assay relative to control.
Series [4] has as its target T2, CREB-binding protein/Histone acetyltransferase p300. The experiment in a line: Inhibition of p300/CBP in human 22Rv1 cells assessed as reduction in H3K27Ac level incubated for 24 hrs by Hoechst 33342 staining based high content microscopy analysis. In kind it is cell-based. Put shortly:
as §1

In a further series the target is MAO-B (Homo sapiens, UniProt P27338). The experiment in a line: Inhibition of human recombinant MAO-B at 10 uM by radioligand binding assay relative to control.
The target of series [5] is T2, CREB-binding protein/Histone acetyltransferase p300. The experiment in a line: Inhibition of p300/CBP in human PC-3 cells assessed as reduction in H3K9Ac level incubated for 3 hrs by Hoechst 33342 staining based high content microscopy analysis. It is filed as cell-based. Put shortly:
(§2)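 PC-3 cells were plated overnight on collagen I-coated plates. They were treated with an 8-point half-log series from 10 µM, then fixed in 10% formaldehyde, permeabilized in 0.1% Triton X-100 and blocked in 1% BSA. Mean intensity was imaged over 15 fields per well; EC50 from sigmoidal fit.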

The target of series [6] is Ca2+ channel (L, dihydropyridine site) (Homo sapiens, UniProt O60840+Q01668+Q13698+Q13936). The experiment in a line: Inhibition of Ca2+ channel (L, dihydropyridine site) (unknown origin) at 10 uM by radioligand binding assay relative to control. It is filed as protein assay.
Series [7] concerns the target T2, CREB-binding protein/Histone acetyltransferase p300. The experiment in a line: Inhibition of p300/CBP in human 22Rv1 cells assessed as reduction in H3K18Ac level incubated for 1 hr by Hoechst 33342 staining based high content microscopy analysis. In kind it is cell-based. Put shortly: as §1
For series [8] the target is unchanged. The experiment in a line: Inhibition of p300/CBP in human 22Rv1 cells assessed as reduction in H3K9Ac level incubated for 1 hr by Hoechst 33342 staining based high content microscopy analysis. It is filed as cell-based. Put shortly:
as §1

Series [9] has the same target. The experiment in a line: Inhibition of p300/CBP in human PC-3 cells assessed as reduction in H3K27Ac level incubated for 3 hrs by Hoechst 33342 staining based high content microscopy analysis. In kind it is cell-based. Put shortly:
as §2

The target in the next series is CREB-binding protein (Homo sapiens, UniProt Q92793). The experiment in a line: Inhibition of N-terminal 6His-Flag tagged CBP-BHC domain (1072 to 1859 residues) (unknown origin) expressed in Sf9 cells using the Bac-to-Bac baculovirus system under EDTA-free condition using biotinylated synthetic Histone-H4 peptide incubated for 30 mins followed by substrate addition and measured after 1hr by TR-FRET assay.
Chain of CREB-binding protein (Q92793 whole entry, the tested form may be a part): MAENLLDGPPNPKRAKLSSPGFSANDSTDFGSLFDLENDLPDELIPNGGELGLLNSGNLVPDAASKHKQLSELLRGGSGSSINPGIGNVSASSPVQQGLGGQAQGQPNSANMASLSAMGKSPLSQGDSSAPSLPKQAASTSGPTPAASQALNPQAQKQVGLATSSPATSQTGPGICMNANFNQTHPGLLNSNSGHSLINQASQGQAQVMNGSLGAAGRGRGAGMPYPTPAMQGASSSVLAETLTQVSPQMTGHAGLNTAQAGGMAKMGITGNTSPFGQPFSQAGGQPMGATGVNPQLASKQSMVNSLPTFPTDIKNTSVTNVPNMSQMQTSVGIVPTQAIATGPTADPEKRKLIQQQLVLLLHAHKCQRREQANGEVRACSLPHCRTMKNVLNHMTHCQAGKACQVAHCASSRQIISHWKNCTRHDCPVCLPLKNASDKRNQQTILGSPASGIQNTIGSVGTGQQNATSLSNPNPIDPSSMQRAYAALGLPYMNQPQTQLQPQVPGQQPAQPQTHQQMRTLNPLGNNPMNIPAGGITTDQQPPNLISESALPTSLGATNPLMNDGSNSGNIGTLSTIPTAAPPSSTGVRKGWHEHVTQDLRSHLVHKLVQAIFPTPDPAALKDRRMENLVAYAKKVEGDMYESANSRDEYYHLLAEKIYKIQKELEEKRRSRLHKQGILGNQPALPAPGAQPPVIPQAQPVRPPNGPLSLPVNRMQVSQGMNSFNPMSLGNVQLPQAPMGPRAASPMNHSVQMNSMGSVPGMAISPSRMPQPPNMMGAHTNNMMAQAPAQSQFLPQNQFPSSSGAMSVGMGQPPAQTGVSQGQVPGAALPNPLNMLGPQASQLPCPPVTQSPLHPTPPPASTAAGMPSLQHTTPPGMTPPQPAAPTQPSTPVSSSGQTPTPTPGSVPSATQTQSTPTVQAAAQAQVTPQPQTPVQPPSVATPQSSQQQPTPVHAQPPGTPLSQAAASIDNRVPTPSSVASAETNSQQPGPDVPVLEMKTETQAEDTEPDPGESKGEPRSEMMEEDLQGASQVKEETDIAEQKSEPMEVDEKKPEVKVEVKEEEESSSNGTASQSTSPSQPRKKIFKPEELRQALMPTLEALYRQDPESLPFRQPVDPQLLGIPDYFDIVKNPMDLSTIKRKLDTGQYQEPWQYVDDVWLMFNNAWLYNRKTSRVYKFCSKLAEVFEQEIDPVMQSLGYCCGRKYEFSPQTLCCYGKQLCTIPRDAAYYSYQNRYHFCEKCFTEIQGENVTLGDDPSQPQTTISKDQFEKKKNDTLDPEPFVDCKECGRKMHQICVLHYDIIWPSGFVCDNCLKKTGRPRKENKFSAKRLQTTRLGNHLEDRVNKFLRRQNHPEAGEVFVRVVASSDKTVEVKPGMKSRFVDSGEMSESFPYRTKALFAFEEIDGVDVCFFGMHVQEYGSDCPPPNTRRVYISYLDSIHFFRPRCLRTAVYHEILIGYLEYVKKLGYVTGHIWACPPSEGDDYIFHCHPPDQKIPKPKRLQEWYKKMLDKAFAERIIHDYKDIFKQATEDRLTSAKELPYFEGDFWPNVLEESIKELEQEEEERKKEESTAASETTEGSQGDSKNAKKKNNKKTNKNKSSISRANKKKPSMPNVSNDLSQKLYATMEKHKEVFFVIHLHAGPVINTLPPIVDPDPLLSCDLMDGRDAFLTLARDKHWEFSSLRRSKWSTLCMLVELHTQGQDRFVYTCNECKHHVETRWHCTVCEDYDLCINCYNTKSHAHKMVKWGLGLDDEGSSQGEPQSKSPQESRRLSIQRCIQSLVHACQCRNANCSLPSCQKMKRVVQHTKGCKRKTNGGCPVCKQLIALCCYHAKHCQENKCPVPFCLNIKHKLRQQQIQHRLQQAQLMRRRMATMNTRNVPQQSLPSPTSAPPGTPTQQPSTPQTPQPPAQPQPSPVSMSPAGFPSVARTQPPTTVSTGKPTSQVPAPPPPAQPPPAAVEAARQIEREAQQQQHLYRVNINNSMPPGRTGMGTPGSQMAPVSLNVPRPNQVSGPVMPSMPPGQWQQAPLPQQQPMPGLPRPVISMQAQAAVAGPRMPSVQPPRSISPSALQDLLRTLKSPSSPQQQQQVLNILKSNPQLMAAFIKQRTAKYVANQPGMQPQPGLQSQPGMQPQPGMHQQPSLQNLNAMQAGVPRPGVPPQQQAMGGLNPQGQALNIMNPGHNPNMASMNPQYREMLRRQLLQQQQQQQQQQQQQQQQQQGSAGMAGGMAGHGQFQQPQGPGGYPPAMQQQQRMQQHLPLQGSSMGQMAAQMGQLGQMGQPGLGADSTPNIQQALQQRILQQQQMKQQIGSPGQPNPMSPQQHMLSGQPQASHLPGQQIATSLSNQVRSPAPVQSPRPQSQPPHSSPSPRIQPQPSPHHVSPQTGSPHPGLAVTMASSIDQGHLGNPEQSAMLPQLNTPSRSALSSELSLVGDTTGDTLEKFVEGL

The target in series [10] is T2, CREB-binding protein/Histone acetyltransferase p300. The experiment in a line: Inhibition of p300/CBP in human 22Rv1 cells assessed as reduction in H3K9Ac level incubated for 24 hrs by Hoechst 33342 staining based high content microscopy analysis. It is filed as cell-based. Put shortly: as §1
For series [11] the target is unchanged. The experiment in a line: Inhibition of p300/CBP in human PC-3 cells assessed as reduction in H3K18Ac level incubated for 3 hrs by Hoechst 33342 staining based high content microscopy analysis. In kind it is cell-based.
For series [12] the target is unchanged. The experiment in a line: Inhibition of p300/CBP in human 22Rv1 cells assessed as reduction in H3K18Ac level incubated for 24 hrs by Hoechst 33342 staining based high content microscopy analysis. It is filed as cell-based. Put shortly: as §1
Series [13] has as its target T1, Histone acetyltransferase p300. The experiment in a line: Binding affinity to recombinant human p300 HAT domain expressed in Escherichia coli BL21-CodonPlus(DE3)-RIL cells assessed as dissociation constant using CMLVELHTQSQDRF as substrate by surface plasmon resonance analysis. (In general: SPR reads the build-up and loss of mass on a sensor chip optically.)
The target of series [14] is T2, CREB-binding protein/Histone acetyltransferase p300. The experiment in a line: Inhibition of p300/CBP in human 22Rv1 cells assessed as reduction in H3K9Ac level incubated for 3 hrs by Hoechst 33342 staining based high content microscopy analysis. It is filed as cell-based. Put shortly:
as §1

For series [15], the target named is T1, Histone acetyltransferase p300. The experiment in a line: Inhibition of N-terminal 6His-Flag tagged p300-BHC domain (1036 to 1822 residues) (unknown origin) expressed in Sf9 cells using the Bac-to-Bac baculovirus system under EDTA-free condition using biotinylated synthetic Histone-H4 peptide incubated for 30 mins followed by substrate addition and measured after 1hr by TR-FRET assay. Put shortly:
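TR-FRET acetylation of biotinylated histone H4 peptide. Buffer: 100 mM HEPES pH 7.9, 100 mM KCl, 40 µg/mL BSA, 1 mM DTT, 0.01% Triton X-100. The EDTA-free run used protein purified without EDTA and buffer without EDTA. Enzyme at 0.6 nM was preincubated 30 min with compound (3-fold series, 50 µM to 0.00075 µM). Substrates were 2 µM peptide and 0.5 µM acetyl-CoA, 1 h at room temperature. Read by Eu-anti-acetyl-H4 / ULight-streptavidin; IC50 from sigmoidal fit.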
A general note: TR-FRET usually uses a lanthanide donor and a delayed reading to cut background.

Each structure is given as a SMILES string. The source made the active and inactive calls. The rule behind the calls is not given here.

T2 sequence (Q09472 whole entry, looked up): as the sequence (Q09472 whole entry, the tested form may be a part) above
T2 sequence (Q92793 whole entry, looked up): as the sequence (Q92793 whole entry, the tested form may be a part) above

For orientation: IC50 means the point on the concentration scale where inhibition reaches its midpoint. Turning to `NS(=O)(=O)c1ccc(NC(=O)CN2C(=O)SC(=C3CCCCC3)C2=O)cc1`, in [1], the IC50 worked out at 11.5 µM.

For the molecule `C=C(C)[C@H](CC=C(C)C)C[C@]12C[C@H](CC=C(C)C)C(C)(C)[C@](CC=C(C)C)(C(=O)C(C(=O)c3ccc(O)c(O)c3)=C1O)C2=O`, the IC50 in series [1] worked out at 5 µM.

The term inhibition denotes the relative decrease from the control value, in per cent. On to `CNC(=O)c1ccc(N2C(=S)N(c3ccc(C#N)c(C(F)(F)F)c3)C(=O)C2(C)C)cc1F`, for which, in [2], the inhibition entry was “inactive”.

For the molecule `CC(C1CC1)N(Cc1ccccc1)C(=O)CN1C(=O)NC(Cc2c[nH]c3ccccc23)C1=O` (stereo not drawn), the IC50 in series [1] amounted to 5.1 µM.

Usually EC50 stands for the concentration giving half of the maximal effect. What is called Kd is the free concentration of one partner at which half of the binding sites on the other are occupied at equilibrium, for simple one-to-one binding. Take `CNC(=O)Nc1ccc2c(c1)[C@@]1(CC2)OC(=O)N(CC(=O)N(Cc2ccc(F)cc2)[C@@H](C)C(F)(F)F)C1=O` [A-486]: the INH in [3], in series [4], in [7], in series [8], in [10] and in [12] was over 10 µM throughout. Also, in series [14], the INH was over 10 µM. The IC50 in series [1] is over 50 µM; at CREB-binding protein it was 9.03 µM; in [15], over 10 µM. The inhibition at 10 µM was 7% at MAO-A, 0% at MAO-B and -3% in series [6]. The EC50 in series [5], in series [9] and in series [11] was over 10 µM throughout. In addition, the inhibition result in series [5] and in [9] was “inactive” each time. In series [13], the Kd amounted to 20 µM.
